Reference: ChEMBL document CHEMBL4706495, “A novel class of small molecule inhibitors with radioprotective properties” (Eur J Med Chem, 2020)

Legend:
MOLT-4 [1] = assay: Cytotoxicity against human MOLT-4 cells assessed as cell viability at 100 uM measured after 48 hrs by WST-1 assay relative to control; type: functional; details: read-out: Activity
Method in brief: (§1)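 Ten-line human panel (9 cancer, 1 non-cancerous). Cells were seeded at a pre-established optimal density (500–30 × 10³ per well) and settled overnight. Compounds came from 10 mM DMSO stocks and were tested at two concentrations. WST-1 readout followed the manufacturer's protocol at the end of cultivation. Viability is expressed as % of untreated control cells, mean of three independent experiments.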

MOLT-4 [2] = assay: Cytotoxicity against human MOLT-4 cells assessed as cell viability at 10 uM measured after 48 hrs by WST-1 assay relative to control; type: functional; details: read-out: Activity; method in brief: as §1
HeLa [3] = assay: Cytotoxicity against human HeLa cells assessed as cell viability at 100 uM measured after 48 hrs by WST-1 assay relative to control; type: functional; details: read-out: Activity; method in brief: as §1
Mus musculus [4] = assay: Radioprotective activity in C57Bl/6 mouse assessed as average body weight at 100 mg/kg, ip administered 5 min prior to gamma-irradation at 8.5 Gy and measured after 30 days; type: functional
SAOS-2 [5] = assay: Cytotoxicity against human SAOS-2 cells assessed as cell viability at 10 uM measured after 48 hrs by WST-1 assay relative to control; type: functional; details: read-out: Activity; method in brief: as §1
HT-29 [6] = assay: Cytotoxicity against human HT-29 cells assessed as cell viability at 100 uM measured after 48 hrs by WST-1 assay relative to control; type: functional; details: read-out: Activity; method in brief: as §1
[7] = Toxicity in C57Bl/6 mouse assessed as average body weight at 100 mg/kg, ip and measured immediately (reference value: 26.3 +/- 2.4 g); type: organism-based; details: in vivo
A2780 [8] = assay: Cytotoxicity against human A2780 cells assessed as cell viability at 100 uM measured after 48 hrs by WST-1 assay relative to control; type: functional; details: read-out: Activity; method in brief: as §1
PANC-1 [9] = assay: Cytotoxicity against human PANC-1 cells assessed as cell viability at 10 uM measured after 48 hrs by WST-1 assay relative to control; type: functional; details: read-out: Activity; method in brief: as §1
Mus musculus [10] = assay: Radioprotective activity in C57Bl/6 mouse assessed as body weight gain at 100 mg/kg, ip administered 5 min prior to gamma-irradation at 8.5 Gy measured after 30 days relative to control; type: functional
MCF7 [11] = assay: Cytotoxicity against human MCF7 cells assessed as cell viability at 10 uM measured after 48 hrs by WST-1 assay relative to control; type: functional; details: read-out: Activity; method in brief: as §1
A549 [12] = assay: Cytotoxicity against human A549 cells assessed as maximum tolerated concentration incubated for 24 hrs by MTT assay; type: functional
Method in brief: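 A-549 cells in DMEM with 10% FBS and 1% penicillin-streptomycin, left to attach overnight. Compounds made up in PBS, serially diluted in DMEM, incubated 24 h, then viability read by MTT reduction against untreated controls on each plate. MTC taken as the highest concentration showing no significant difference from non-treated control (t-test).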

HT-29 [13] = assay: Cytotoxicity against human HT-29 cells assessed as cell viability at 10 uM measured after 48 hrs by WST-1 assay relative to control; type: functional; details: read-out: Activity; method in brief: as §1
Jurkat [14] = assay: Cytotoxicity against human Jurkat cells assessed as cell viability at 10 uM measured after 48 hrs by WST-1 assay relative to control; type: functional; details: read-out: Activity; method in brief: as §1
[15] = Toxicity in C57Bl/6 mouse assessed as adverse effects at 100 mg/kg, ip measured after 30 days; type: organism-based; details: in vivo, 720 h, time 30 day
Method in brief: (§2)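 Safety in C57Bl/6 mice (27 ± 3 g) given a single 100 mg/kg i.p. injection without irradiation. Deaths, adverse effects and body weight followed over 30 days against an untreated control group. Weight reported as change from day 0.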

A549 [16] = assay: Cytotoxicity against human A549 cells assessed as reduction in cell viability incubated for 24 hrs by MTT assay; type: functional, cell-based; details: A549, 24 h
Method in brief: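 A-549 cells in DMEM with 10% FBS and 1% penicillin-streptomycin were attached overnight. Compounds were prepared in PBS and serially diluted in DMEM, then incubated 24 h. Viability was read by colorimetric MTT reduction against an untreated control on each plate (100%). IC50 came from four-parameter nonlinear regression of the log concentration-response curve, mean ± SEM. MTC is the highest concentration not differing from control (t-test).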

HeLa [17] = assay: Cytotoxicity against human HeLa cells assessed as cell viability at 10 uM measured after 48 hrs by WST-1 assay relative to control; type: functional; details: read-out: Activity; method in brief: as §1
[18] = Toxicity in C57Bl/6 mouse assessed as average body weight at 100 mg/kg, ip measured after 30 days (reference value: 27 +/ 3.2 g); type: organism-based; details: in vivo, 720 h, time 30 day
[19] = Toxicity in C57Bl/6 mouse assessed as mouth death at 100 mg/kg, ip measured after 30 days; type: organism-based; details: in vivo, 720 h, time 30 day; method in brief: as §2
SAOS-2 [20] = assay: Cytotoxicity against human SAOS-2 cells assessed as cell viability at 100 uM measured after 48 hrs by WST-1 assay relative to control; type: functional; details: read-out: Activity; method in brief: as §1
PANC-1 [21] = assay: Cytotoxicity against human PANC-1 cells assessed as cell viability at 100 uM measured after 48 hrs by WST-1 assay relative to control; type: functional; details: read-out: Activity; method in brief: as §1
[22] = Cytotoxicity against human MRC5 cells assessed as cell viability at 100 uM measured after 48 hrs by WST-1 assay relative to control; type: cell-based; details: read-out: Activity; method in brief: as §1
Jurkat [23] = assay: Cytotoxicity against human Jurkat cells assessed as cell viability at 100 uM measured after 48 hrs by WST-1 assay relative to control; type: functional; details: read-out: Activity; method in brief: as §1
A549 [24] = assay: Cytotoxicity against human A549 cells assessed as cell viability at 100 uM measured after 48 hrs by WST-1 assay relative to control; type: functional; details: read-out: Activity; method in brief: as §1
[25] = Toxicity in C57Bl/6 mouse assessed as change in body weight at 100 mg/kg, ip measured after 30 days (reference value: 103 +/- 12 %); type: organism-based; details: in vivo, 720 h, time 30 day
Mus musculus [26] = assay: Radioprotective activity in C57Bl/6 mouse assessed as average body weight at 100 mg/kg, ip administered 5 min prior to gamma-irradation at 8.5 Gy and measured immediately (reference value: 25.4 +/- 2.6 g); type: functional
Mus musculus [27] = assay: Radioprotective activity in C57Bl/6 mouse assessed as median survival time at 100 mg/kg, ip administered 5 min prior to gamma-irradation at 8.5 Gy and measured after 30 days (reference value: 12 days); type: functional
MOLT-4 [28] = assay: Radioprotective activity against gamma irradiation-induced apoptosis in human MOLT-4 cells assessed as viable cells at 100 uM pretreated with compound for 1 hr followed by gamma irradiation and measured after 24 hrs by annexinV/propidium iodide staining based flow cytometry (reference value: 40 %); type: functional; details: MOLT-4, light or radiation study, time 25 hrs, read-out: Activity
A549 [29] = assay: Cytotoxicity against human A549 cells assessed as cell viability at 10 uM measured after 48 hrs by WST-1 assay relative to control; type: functional; details: read-out: Activity; method in brief: as §1
MCF7 [30] = assay: Cytotoxicity against human MCF7 cells assessed as cell viability at 100 uM measured after 48 hrs by WST-1 assay relative to control; type: functional; details: read-out: Activity; method in brief: as §1
A2780 [31] = assay: Cytotoxicity against human A2780 cells assessed as cell viability at 10 uM measured after 48 hrs by WST-1 assay relative to control; type: functional; details: read-out: Activity; method in brief: as §1
[32] = Cytotoxicity against human MRC5 cells assessed as cell viability at 10 uM measured after 48 hrs by WST-1 assay relative to control; type: cell-based; details: read-out: Activity; method in brief: as §1

Structure (SMILES)	viability at 100 µM (MOLT-4 [1])	viability at 10 µM (MOLT-4 [2])	viability at 100 µM (HeLa [3])	viability at 10 µM (SAOS-2 [5])	viability at 100 µM (HT-29 [6])	viability at 100 µM (A2780 [8])	viability at 10 µM (PANC-1 [9])	viability at 10 µM (MCF7 [11])	MTD (A549 [12])	viability at 10 µM (HT-29 [13])	viability at 10 µM (Jurkat [14])	IC50 (A549 [16])	viability at 10 µM (HeLa [17])	viability at 100 µM (SAOS-2 [20])	viability at 100 µM (PANC-1 [21])	viability at 48 h, 100 µM [22]	viability at 100 µM (Jurkat [23])	viability at 100 µM (A549 [24])	viability at 100 µM (MOLT-4 [28])	viability at 10 µM (A549 [29])	other results
COc1cccc(OC)c1OCC(O)CN1CCN(CCO)CC1 (stereo not drawn)	76%	105%	94%	106%	141%	83%	104%	101%	1.56 mM	102%	110%	7.81 mM	101%	82%	115%	115%	84%	99%	61%	97%	Activity (Mus musculus [4]): 27.7 g; Activity [7]: 27 g; Activity (Mus musculus [10]): 109%; Activity [15]: Non-Toxic; Activity [18]: 27.6 g; Activity [19]: Non-Toxic; Activity [25]: 102%; Activity (Mus musculus [26]): 27.3 g; MST (Mus musculus [27]): 12 days; viability at 100 µM (MCF7 [30]): 90%; viability at 10 µM (A2780 [31]): 95%
OCCN1CCN(CC(O)COc2ccc3ccccc3c2)CC1 (stereo not drawn)	100%	109%	116%	98%	103%	91%	101%	93%	0.02 mM	92%	97%	0.31 mM	109%	91%	95%	98%	96%	102%	65%	102%	viability at 48 h, 10 µM [32]: 103%; viability at 100 µM (MCF7 [30]): 93%; viability at 10 µM (A2780 [31]): 99%
OCCN1CCN(CC(O)COc2ccccc2)CC1 (stereo not drawn)	96%	92%	107%	102%	97%	96%	90%	104%	0.59 mM	97%	104%	5.78 mM	95%	96%	108%	101%	91%	99%	57%	97%	viability at 48 h, 10 µM [32]: 101%; viability at 100 µM (MCF7 [30]): 98%; viability at 10 µM (A2780 [31]): 96%
Cc1ccc(OCC(O)CN2CCN(CCO)CC2)cc1 (stereo not drawn)	103%	103%	101%	102%	107%	94%	102%	107%	0.29 mM	98%	101%	2.43 mM	100%	83%	99%	100%	97%	110%	58%	106%	viability at 48 h, 10 µM [32]: 112%; viability at 100 µM (MCF7 [30]): 100%; viability at 10 µM (A2780 [31]): 97%
Cc1ccc(C(C)C)c(OCC(O)CN2CCN(CCO)CC2)c1 (stereo not drawn)	90%	87%	132%	93%	64%	90%	91%	100%	0.16 mM	93%	97%	0.36 mM	105%	109%	125%	90%	98%	114%	58%	90%	viability at 48 h, 10 µM [32]: 102%; viability at 100 µM (MCF7 [30]): 85%; viability at 10 µM (A2780 [31]): 100%
